Holding throughout (type): functional, organism-based
Assay [1] relates to Mycobacterium tuberculosis. Nature of the assay: Antibacterial activity against Mycobacterium tuberculosis containing pncA gene with C deletion at nt 99 assessed as at 100 mg/liter. The gist of the method: (§1)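 Clinical M. tuberculosis isolates first grown on Löwenstein-Jensen medium 3 to 4 weeks at 37°C. Radiometric BACTEC 460 test in acidified PZA test medium. Inoculum: ~McFarland 1 suspension grown in 12B medium until growth index (GI) >300. Paired vials per strain: drug-free control and PZA 100 mg/liter. Read when control GI reached 200. Resistant if PZA-vial GI >11% of control GI, susceptible if <9%.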

In assay [2] the test system is Mycobacterium tuberculosis. In words: (§2) Antibacterial activity against Mycobacterium tuberculosis containing wild type PZase assessed as at 100 mg/liter. The gist of the method:
as §1

Assay [3] has as its system Mycobacterium tuberculosis. Described as §2. The gist of the method:
as §1
This is another data set of the same source.

SMILES strings stand for the structures. The source made the active and inactive calls. No cut-off for these calls is given here.

Turning to `NC(=O)c1cnccn1`, the outcome in assay [1] and in assay [2] was inactive. In addition, the result in assay [3] was Active.

These data come from ChEMBL document CHEMBL1255334.
